Published values gathered from unrelated publications.
MET D1228H: Hepatocyte growth factor receptor (MET, Homo sapiens, UniProt P08581, D1228H)
MET Y1235D: Hepatocyte growth factor receptor (MET, Homo sapiens, UniProt P08581, Y1235D)
MET: Hepatocyte growth factor receptor (MET, Homo sapiens, UniProt P08581)
MET M1250T: Hepatocyte growth factor receptor (MET, Homo sapiens, UniProt P08581, M1250T)

SMILES | target | assay | setting | measurement | value
CC/C(=N\NC(=O)NCc1cccc(O)c1)c1ccc(O)c(C)c1O | MET D1228H | enzyme activity, inhibitor | 0.1 µM | inhibition | -2.8%
Cc1c(NC(=O)c2cc(C(N)=O)nc3cc(F)ccc23)c(C(F)(F)F)nn1Cc1ccc(C(C)(C)C)cc1 | MET Y1235D | cell-free assay, competition with immobilised ligand | 1 µM | remaining binding | 84%
N#CCCc1ccc2c(c1)-c1[nH]c3ccc([N+](=O)[O-])cc3c1CC(=O)N2 | MET | cell-free assay | 0.5 µM | remaining signal | 119%
CC(C)CC(=O)N1CCc2nc(-c3ccc(Br)cc3)nc(N(C)Cc3ccccc3)c2C1 | MET | cell-free assay, competition with immobilised ligand | 0.1 µM | remaining binding | 99%
Cc1cnn2ncc(-c3ccnc(N(C)C)n3)c2c1 | MET Y1235D | binding | 1 µM | remaining binding | 87%
Cc1cnc(NC2CCOCC2)nc1-n1cnc(C(=O)NC(CN)c2cc(F)cc(Cl)c2)c1 (stereo not drawn) | MET | enzyme activity, inhibitor, radiometric | 1 µM | remaining activity | 101%
CO[C@@H](C)c1c(Nc2ccc([C@H](N(C)C(=O)C3CCS(=O)(=O)CC3)C(F)(F)F)cc2)cnc2cc(Cl)nn12 | MET Y1235D | cell-free assay, competition with immobilised ligand | 1 µM | remaining binding | 100%
Nc1ncnc2occ(-c3ccc(NC(=O)Nc4cc(C(F)(F)F)ccc4F)cc3)c12 | MET Y1235D | cell-free assay | 20 µM | remaining signal | 1.6%
CNC(=O)c1cc2c(Oc3ccc(NC(=O)C4(C(=O)Nc5ccc(F)cc5)CC4)cc3)ccnc2cc1OC | Hepatocyte growth factor receptor (MET, Homo sapiens, UniProt P08581, D1228N) | enzyme activity, inhibitor, radiometric | 1 µM | inhibition | 100%
O=C(O)[C@H]1[C@H](Cn2nnc3ccccc3c2=O)CC[C@@H]1C(=O)c1ccc(OCCC2CCOCC2)cc1 | MET Y1235D | cell-free assay, competition with immobilised ligand | 1 µM | remaining binding | 100%
CN(C)c1ncc(F)c(-c2cnn3ncccc23)n1 | MET Y1235D | binding | 1 µM | remaining binding | 100%
O=C(Nc1cnn(-c2csc(C(=O)NC3COC3)c2)c1)Nc1c(F)cccc1Cl | MET | enzyme activity, inhibitor | 5 µM | remaining activity | 86.1%
CC1CCCN1c1nccc(-c2cnn3ncccc23)n1 (stereo not drawn) | MET M1250T | binding | 1 µM | remaining binding | 100%
CC(=O)N1CCC(c2ccc(C(=O)NC(=N)N)cc2C(F)(F)F)CC1 | MET | cell-free assay, competition with immobilised ligand | 1 µM | remaining binding | 100%
CN(C)C1CCN(CC#Cc2nn(C3CCCC3)c3nc(NCc4ccccc4)ncc23)C1 (stereo not drawn) | MET | enzyme activity, inhibitor, FRET | 1 µM | inhibition | 28%
Nc1cnc(N2CCc3cc(S(=O)(=O)Nc4c(F)cc(Cl)cc4F)cc(N4CCCC4=O)c32)nc1 | MET Y1235D | cell-free assay, competition with immobilised ligand | 1 µM | remaining binding | 69%
COc1cc(Cl)c(C(=O)N[C@@H](CN[C@H]2CC[C@@H](N)CC2)Cc2ccc(C#N)cc2)cc1-c1ccc(CN[C@H](C)c2ccc(C)cc2)o1 | MET | enzyme activity, inhibitor | 1 µM | remaining activity | 63%
CCCOc1ccc([C@@H]2[C@@H](C(=O)O)[C@H](c3ccc4c(c3)OCO4)CN2CC(=O)Nc2c(CC)cccc2CC)cc1 | MET M1250T | cell-free assay, competition with immobilised ligand | 1 µM | remaining binding | 81%
CC(C)(C)c1nc2c(s1)c1nc(N)ncc1c1ccc(NS(=O)(=O)c3c(F)cccc3F)c(F)c12 | MET | enzyme activity, inhibitor, radiometric | 1 µM | remaining activity | 90%
Cc1cc(NC(=O)c2cccc3cc(-c4cccc5[nH]nc(N)c45)ccc23)ccc1F | MET | enzyme activity, inhibitor | 0.1 µM | activity vs control | 104%
N[C@H]1CCN(c2nccc(-c3cnn4ncccc34)n2)C1 | MET Y1235D | binding | 1 µM | remaining binding | 100%
COc1cc2ncnc(Nc3ccc(F)c(Cl)c3)c2cc1OCCCN1CCOCC1 | MET | cell-free assay | 0.5 µM | remaining signal | 92.4%
C[C@@H]1CCN(c2nccc(-c3cnn4ncccc34)n2)C1 | MET | binding | 1 µM | remaining binding | 84%
O=S(=O)(NC1CCC(c2cc(F)ccc2F)(S(=O)(=O)c2ccc(Cl)cc2)CC1)C(F)(F)F (stereo not drawn) | MET | cell-free assay, competition with immobilised ligand | 1 µM | remaining binding | 100%
c1cnn2ncc(-c3ccnc(N4CCC45COC5)n3)c2c1 | MET Y1235D | binding | 1 µM | remaining binding | 80%
Cc1ccc(C(=O)Nc2ccc(CN3CCN(C)CC3)c(C(F)(F)F)c2)cc1C#Cc1cnc2cccnn12 | MET | cell-free assay | 23.5 nM | remaining signal | 92%
CCN(CC)CCNC(=O)c1c(C)[nH]c(/C=C2\C(=O)Nc3ccc(F)cc32)c1C | MET | cell-free assay | 0.5 µM | remaining signal | 91%
Cc1ccc(NC(=O)c2ccc(C)c(C(F)(F)F)c2)cc1C#Cc1nn(C2CCC(O)CC2)c2ncnc(N)c12 (stereo not drawn) | MET D1228H | cell-free assay | 10 µM | remaining signal | 124%
COc1cc(Nc2c(C#N)cnc3cc(OCCCN4CCN(C)CC4)c(OC)cc23)c(Cl)cc1Cl | MET | cell-free assay | 0.5 µM | remaining signal | 84.5%
CN(CCCC(F)(F)F)c1nccc(-c2cnn3ncccc23)n1 | MET Y1235D | binding | 1 µM | remaining binding | 100%
